Active and inactive are the calls of the source. No cut-off for these calls is given here.
Legend:
Type in all cases: cell-based
[1] = target: ATP-dependent translocase ABCB1 (Homo sapiens, UniProt P08183); experiment: Inhibition of P-gp over expressed in human multidrug-resistant KBVIN cells assessed as intracellular accumulation of doxorubicin at 10uM after 3 hrs by fluorescence microplate reader analysis relative to control
Outline: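 KBvin cells at 5 × 10^3/well were pretreated with compound for 1 h, then given doxorubicin (10 μM final) for 3 h. Cells were washed with ice-cold PBS and lysed in 1% SDS/PBS. Verapamil or CsA served as positive control.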

[2] = system: A549; experiment: Antiproliferative activity against human A549 cells after 72 hrs by SRB assay; conditions: for IC50: Homo sapiens, A549, 72 h
Outline: (§1)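 SRB assay. Cells at 3–5 × 10^3/well were exposed to a range of sample concentrations for 72 h. They were fixed in 50% TCA for 30 min, stained with 0.04% SRB for 30 min, and the dye was dissolved in 10 mM Tris base. Absorbance read at 515 nm. Medium was RPMI 1640 with 10% FBS at 37 °C, 5% CO2. KBvin cells were kept in 100 nM vincristine.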

[3] = Antiproliferative activity against human multidrug-resistant KBVIN cells after 72 hrs by SRB assay; conditions: for IC50: Homo sapiens, KBVIN; outline: as §1
[4] = system: KB; experiment: Antiproliferative activity against human KB cells after 72 hrs by SRB assay; conditions: for IC50: Homo sapiens, KB; outline: as §1
[5] = system: DU-145; experiment: Antiproliferative activity against human DU145 cells after 72 hrs by SRB assay; conditions: for IC50: Homo sapiens, DU-145, 72 h; outline: as §1
[6] = system: KBVIN; experiment: Inhibition of P-gp-mediated multidrug-resistance in human KBVIN cells assessed as fold decrease in vincristine IC50 for cytotoxic activity at 10 uM after 72 hrs by SRB assay relative to control
Outline: (§2)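 KBvin cells were exposed to graded concentrations of anticancer drug (doxorubicin, paclitaxel or vincristine), alone or with 10 μM test compound, for 72 h. Growth was read by SRB assay. IC50 was found by log-linear interpolation. Reversal fold = IC50 (drug alone) / IC50 (drug + compound). Verapamil was the positive control. Each experiment was run at least three times.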

[7] = system: KBVIN; experiment: Inhibition of P-gp-mediated multidrug-resistance in human KBVIN cells assessed as fold decrease in paclitaxel IC50 for cytotoxic activity at 10 uM after 72 hrs by SRB assay relative to control; outline: as §2
[8] = system: NIH3T3; experiment: Inhibition of human P-gp-mediated multidrug-resistance in mouse NIH3T3 MDR cells assessed as potentiation of in vincristine-induced cytotoxic activity at 10 uM after 72 hrs by SRB assay; conditions: Mus musculus cells expressing human P-gp
[9] = system: NIH3T3; experiment: Inhibition of human P-gp-mediated multidrug-resistance in mouse NIH3T3 MDR cells assessed as potentiation of in paclitaxel-induced cytotoxic activity at 10 uM after 72 hrs by SRB assay; conditions: human P-gp expressed in mouse cells
[10] = system: KBVIN; experiment: Inhibition of P-gp-mediated multidrug-resistance in human KBVIN cells assessed as fold decrease in doxorubicin IC50 for cytotoxic activity at 10 uM after 72 hrs by SRB assay relative to control; outline: as §2
[11] = system: KBVIN; experiment: Inhibition of P-gp-mediated multidrug-resistance in human KBVIN cells assessed as […] of paclitaxel-induced cell survival rate at 10 uM after 72 hrs by SRB assay

ATP-dependent translocase ABCB1, sequence (P08183 whole entry): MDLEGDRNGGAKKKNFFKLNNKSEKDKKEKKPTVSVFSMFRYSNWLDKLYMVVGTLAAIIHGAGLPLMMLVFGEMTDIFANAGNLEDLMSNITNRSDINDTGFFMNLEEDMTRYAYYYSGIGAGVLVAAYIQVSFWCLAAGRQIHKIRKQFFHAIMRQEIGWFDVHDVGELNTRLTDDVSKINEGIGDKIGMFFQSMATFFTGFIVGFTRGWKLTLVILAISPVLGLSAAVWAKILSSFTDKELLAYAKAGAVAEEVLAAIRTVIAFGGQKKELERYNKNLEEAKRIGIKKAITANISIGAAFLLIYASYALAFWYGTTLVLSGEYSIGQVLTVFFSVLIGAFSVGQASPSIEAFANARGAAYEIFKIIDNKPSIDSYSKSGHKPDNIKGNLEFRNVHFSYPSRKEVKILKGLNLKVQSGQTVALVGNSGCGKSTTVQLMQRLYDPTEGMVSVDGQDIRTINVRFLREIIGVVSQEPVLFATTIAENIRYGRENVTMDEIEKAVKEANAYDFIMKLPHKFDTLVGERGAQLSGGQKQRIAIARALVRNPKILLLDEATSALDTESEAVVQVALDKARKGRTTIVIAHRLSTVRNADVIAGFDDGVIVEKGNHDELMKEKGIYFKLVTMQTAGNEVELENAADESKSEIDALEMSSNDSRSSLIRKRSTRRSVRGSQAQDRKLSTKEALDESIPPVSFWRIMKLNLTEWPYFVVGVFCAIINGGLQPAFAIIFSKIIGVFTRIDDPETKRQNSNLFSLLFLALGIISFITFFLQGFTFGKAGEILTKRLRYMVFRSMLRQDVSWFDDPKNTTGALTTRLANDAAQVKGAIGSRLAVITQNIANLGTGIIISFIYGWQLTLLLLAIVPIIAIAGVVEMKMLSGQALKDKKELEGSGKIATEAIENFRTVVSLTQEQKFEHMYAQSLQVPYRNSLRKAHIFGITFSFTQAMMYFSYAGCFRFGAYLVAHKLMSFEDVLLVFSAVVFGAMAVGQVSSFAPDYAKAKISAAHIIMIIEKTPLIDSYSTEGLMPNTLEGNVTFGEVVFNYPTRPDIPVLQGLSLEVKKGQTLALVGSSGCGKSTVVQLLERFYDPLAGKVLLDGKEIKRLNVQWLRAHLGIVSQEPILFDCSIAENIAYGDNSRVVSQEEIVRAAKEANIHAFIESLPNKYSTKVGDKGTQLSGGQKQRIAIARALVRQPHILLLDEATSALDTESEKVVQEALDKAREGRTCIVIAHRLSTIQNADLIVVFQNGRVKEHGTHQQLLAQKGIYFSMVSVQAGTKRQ

SMILES	fold change (FC) [1]	IC50 [2] [µM]	IC50 [4] [µM]	IC50 [5] [µM]	IC50 [3] [µM]	fold change (FC) [6]	fold change (FC) [7]	inhibition [8]	inhibition [9]	fold change (FC) [10]	inhibition [11]	Activity ([2]; human, a549, 72 h)	Activity ([3]; human, kbvin)	Activity ([4]; human, kb)	Activity ([5]; human, du-145, 72 h)
COc1cc(COC(=O)c2ccc(C)cc2)c(-c2c(COC(=O)c3ccc(C)cc3)cc(OC)c3c2OCO3)c2c1OCO2	1.2	> 100	> 100	> 100	> 100	51	27	Active	Active	11					
COc1cc(COC(=O)c2ccc(C(F)(F)F)nc2)c(-c2c(COC(=O)c3ccc(C(F)(F)F)nc3)cc(OC)c3c2OCO3)c2c1OCO2		> 100	> 100	> 100	> 100						inactive				
COc1cc(COC(=O)c2ccccc2)c(-c2c(COC(=O)c3ccccc3)cc(OC)c3c2OCO3)c2c1OCO2	1.2	> 100	> 100	> 100	> 100	101	167	Active	Active	9					
COc1cc(CO)c(-c2c(CO)cc(OC)c3c2OCO3)c2c1OCO2		> 100	> 100	> 100	> 100						inactive				
COc1cc(COC(=O)C2CCCCC2)c(-c2c(COC(=O)C3CCCCC3)cc(OC)c3c2OCO3)c2c1OCO2	1.2	> 100	> 100	> 100	> 100	239	24	Active	Active	30					
COc1ccc(C(=O)OCc2cc(OC)c3c(c2-c2c(COC(=O)c4ccc(OC)cc4)cc(OC)c4c2OCO4)OCO3)cc1	1.2	> 100	> 100	> 100	> 100	50	27	Active	Active	11					
COc1c(Br)c(COC(=O)c2ccccc2)c(-c2c(COC(=O)c3ccccc3)c(Br)c(OC)c3c2OCO3)c2c1OCO2		> 100	> 100	> 100	> 100										
COC(=O)c1c(I)c(OC)c2c(c1-c1c3c(c(OC)c(I)c1C(=O)OC)OCO3)OCO2		> 100	> 100	> 100	> 100						inactive				
COc1cc(COC(=O)CCC(=O)O)c(-c2c(COC(=O)CCC(=O)O)cc(OC)c3c2OCO3)c2c1OCO2		> 100	> 100	> 100	> 100						inactive				
COc1cc(COC(=O)c2ccc3ccccc3n2)c(-c2c(COC(=O)c3ccc4ccccc4n3)cc(OC)c3c2OCO3)c2c1OCO2											Active	Toxic	Toxic	Toxic	Toxic
CCCCCCCCCCCC(=O)OCc1cc(OC)c2c(c1-c1c(COC(=O)CCCCCCCCCCC)cc(OC)c3c1OCO3)OCO2		> 100	> 100	> 100	> 100						inactive				
COc1c(Br)c(C(=O)O)c(-c2c3c(c(OC)c(Br)c2C(=O)O)OCO3)c2c1OCO2		> 100	> 100	> 100	> 100										
COc1ccc(C(=O)OCc2cc(OC)c3c(c2-c2c(COC(=O)c4ccc(OC)c(OC)c4)cc(OC)c4c2OCO4)OCO3)cc1OC	1.2	> 100	> 100	> 100	> 100	202	89	Active	Active	21					
COc1cc(COC(=O)C2CCCC2)c(-c2c(COC(=O)C3CCCC3)cc(OC)c3c2OCO3)c2c1OCO2	1.2	> 100	> 100	> 100	> 100	310	20	Active	Active	23					
COc1cccc2c1C(=O)c1c(O)c3c(c(O)c1C2=O)C[C@@](O)(C(=O)CO)C[C@@H]3O[C@H]1C[C@H](N)[C@H](O)[C@H](C)O1 [DOXORUBICIN]	1.2														

Continued, in another order:

fold change (FC) [1]	IC50 [2] [µM]	IC50 [4] [µM]	IC50 [5] [µM]	SMILES	IC50 [3] [µM]	fold change (FC) [6]	fold change (FC) [7]	inhibition [8]	inhibition [9]	fold change (FC) [10]	inhibition [11]	Activity ([2]; human, a549, 72 h)	Activity ([3]; human, kbvin)	Activity ([4]; human, kb)	Activity ([5]; human, du-145, 72 h)
1.2	> 100	> 100	> 100	CCC(=O)OCc1cc(OC)c2c(c1-c1c(COC(=O)CC)cc(OC)c3c1OCO3)OCO2	> 100	31	12	Active	Active	4					
1.2	> 100	> 100	> 100	COc1cc(COC(=O)C=C(C)C)c(-c2c(COC(=O)C=C(C)C)cc(OC)c3c2OCO3)c2c1OCO2	> 100	560	326	Active	Active	7					
1.2	> 100	> 100	> 100	CCCC(C)C(=O)OCc1cc(OC)c2c(c1-c1c(COC(=O)C(C)CCC)cc(OC)c3c1OCO3)OCO2 (racemic)	> 100	53	25	Active	Active	31					
1.2	> 100	> 100	> 100	CCCC(=O)OCc1cc(OC)c2c(c1-c1c(COC(=O)CCC)cc(OC)c3c1OCO3)OCO2	> 100	50	32	Active	Active	4					
1.2	> 100	> 100	> 100	COc1cc(COC(=O)CC(C)C)c(-c2c(COC(=O)CC(C)C)cc(OC)c3c2OCO3)c2c1OCO2	> 100	79	112	Active	Active	6					
1.2	> 100	> 100	> 100	C/C=C/C(=O)OCc1cc(OC)c2c(c1-c1c(COC(=O)/C=C/C)cc(OC)c3c1OCO3)OCO2	> 100	230	102	Active	Active	4					
1.2	> 100	> 100	> 100	CCCCC(=O)OCc1cc(OC)c2c(c1-c1c(COC(=O)CCCC)cc(OC)c3c1OCO3)OCO2	> 100	161	24	Active	Active	9					
1.2	> 100	> 100	> 100	C/C=C/C=C/C(=O)OCc1cc(OC)c2c(c1-c1c(COC(=O)/C=C/C=C/C)cc(OC)c3c1OCO3)OCO2	> 100	54	21	Active	Active	3					
1.2	> 100	> 100	> 100	COc1cc(COC(=O)C(C)C)c(-c2c(COC(=O)C(C)C)cc(OC)c3c2OCO3)c2c1OCO2	> 100	61	21	Active	Active	7					
1.2	> 100	> 100	> 100	CCC(C)C(=O)OCc1cc(OC)c2c(c1-c1c(COC(=O)C(C)CC)cc(OC)c3c1OCO3)OCO2 (racemic)	> 100	70	26	Active	Active	21					
